Results published in ChEMBL document CHEMBL1165965, “Synthesis and structure-activity relationships of 1,2,3,4-tetrahydropyrido[2,3-b]pyrazines as potent and selective inhibitors of the anaplastic lymphoma kinase” (Bioorg Med Chem, 2010).

How the values were obtained:
[1] = molecular target: Casein kinase I isoform gamma-3 (Homo sapiens) (UniProt Q9Y6M4); assay: Inhibition of CSNK1G3 at 1 uM
Outline: (§1)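 Single-concentration screen using Ambit Bioscience KINOMEscan technology across a panel of 250–400 kinases. Per-kinase inhibition from this screen was summarized as S(90), the fraction of kinases inhibited by more than 90%.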

[2] = molecular target: T1, Mitogen-activated protein kinase kinase kinase 15 (Homo sapiens) (UniProt Q6ZN16); assay: Inhibition of MAP3K15 at 1 uM
T1 sequence (whole entry): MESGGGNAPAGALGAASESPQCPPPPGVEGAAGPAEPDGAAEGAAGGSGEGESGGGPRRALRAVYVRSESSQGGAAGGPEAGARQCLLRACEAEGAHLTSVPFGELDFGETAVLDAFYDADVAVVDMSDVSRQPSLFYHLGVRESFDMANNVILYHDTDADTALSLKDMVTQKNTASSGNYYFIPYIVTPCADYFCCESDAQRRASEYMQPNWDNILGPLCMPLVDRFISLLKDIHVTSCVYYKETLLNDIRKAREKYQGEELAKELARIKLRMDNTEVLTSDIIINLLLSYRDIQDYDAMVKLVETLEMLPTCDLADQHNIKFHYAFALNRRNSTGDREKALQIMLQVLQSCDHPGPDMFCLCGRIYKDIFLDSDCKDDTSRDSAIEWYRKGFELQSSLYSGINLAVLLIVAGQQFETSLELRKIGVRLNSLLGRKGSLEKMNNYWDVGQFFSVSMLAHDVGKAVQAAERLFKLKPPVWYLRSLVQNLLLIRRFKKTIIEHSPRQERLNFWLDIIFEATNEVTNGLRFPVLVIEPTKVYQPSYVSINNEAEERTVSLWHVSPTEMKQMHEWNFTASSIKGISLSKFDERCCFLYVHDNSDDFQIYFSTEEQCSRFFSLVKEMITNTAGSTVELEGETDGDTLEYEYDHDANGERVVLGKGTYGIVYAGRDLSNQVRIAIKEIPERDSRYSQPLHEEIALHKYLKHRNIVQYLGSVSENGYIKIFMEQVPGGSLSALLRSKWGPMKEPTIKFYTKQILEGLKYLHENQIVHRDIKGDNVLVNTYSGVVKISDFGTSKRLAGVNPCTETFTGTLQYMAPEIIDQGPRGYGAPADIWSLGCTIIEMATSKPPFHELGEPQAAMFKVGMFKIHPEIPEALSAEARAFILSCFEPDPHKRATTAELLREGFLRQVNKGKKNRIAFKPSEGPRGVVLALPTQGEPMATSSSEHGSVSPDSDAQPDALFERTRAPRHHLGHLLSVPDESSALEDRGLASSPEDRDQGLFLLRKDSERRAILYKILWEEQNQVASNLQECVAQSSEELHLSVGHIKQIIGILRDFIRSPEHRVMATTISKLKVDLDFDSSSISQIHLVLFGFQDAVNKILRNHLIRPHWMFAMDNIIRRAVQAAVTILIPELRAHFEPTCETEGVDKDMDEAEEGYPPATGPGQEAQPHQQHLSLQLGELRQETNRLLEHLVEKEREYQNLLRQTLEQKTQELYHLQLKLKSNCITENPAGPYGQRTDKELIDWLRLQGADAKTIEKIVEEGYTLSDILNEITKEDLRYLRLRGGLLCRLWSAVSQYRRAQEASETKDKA

[3] = molecular target: Activin receptor type-2B (Homo sapiens) (UniProt Q13705); assay: Inhibition of ACVR2B at 1 uM
Outline: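 Ambit KINOMEscan screen at a single concentration across a 250–400 kinase panel, recorded as percent inhibition. Selectivity was expressed as S(90), the fraction of kinases inhibited >90%.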

[4] = molecular target: Serine/threonine-protein kinase pim-2 (Homo sapiens) (UniProt Q9P1W9); assay: Inhibition of PIM2 at 1 uM
[5] = molecular target: T2, Cyclin-dependent kinase-like 5 (Homo sapiens) (UniProt O76039); assay: Inhibition of CDKL5 at 1 uM
T2 sequence (whole entry): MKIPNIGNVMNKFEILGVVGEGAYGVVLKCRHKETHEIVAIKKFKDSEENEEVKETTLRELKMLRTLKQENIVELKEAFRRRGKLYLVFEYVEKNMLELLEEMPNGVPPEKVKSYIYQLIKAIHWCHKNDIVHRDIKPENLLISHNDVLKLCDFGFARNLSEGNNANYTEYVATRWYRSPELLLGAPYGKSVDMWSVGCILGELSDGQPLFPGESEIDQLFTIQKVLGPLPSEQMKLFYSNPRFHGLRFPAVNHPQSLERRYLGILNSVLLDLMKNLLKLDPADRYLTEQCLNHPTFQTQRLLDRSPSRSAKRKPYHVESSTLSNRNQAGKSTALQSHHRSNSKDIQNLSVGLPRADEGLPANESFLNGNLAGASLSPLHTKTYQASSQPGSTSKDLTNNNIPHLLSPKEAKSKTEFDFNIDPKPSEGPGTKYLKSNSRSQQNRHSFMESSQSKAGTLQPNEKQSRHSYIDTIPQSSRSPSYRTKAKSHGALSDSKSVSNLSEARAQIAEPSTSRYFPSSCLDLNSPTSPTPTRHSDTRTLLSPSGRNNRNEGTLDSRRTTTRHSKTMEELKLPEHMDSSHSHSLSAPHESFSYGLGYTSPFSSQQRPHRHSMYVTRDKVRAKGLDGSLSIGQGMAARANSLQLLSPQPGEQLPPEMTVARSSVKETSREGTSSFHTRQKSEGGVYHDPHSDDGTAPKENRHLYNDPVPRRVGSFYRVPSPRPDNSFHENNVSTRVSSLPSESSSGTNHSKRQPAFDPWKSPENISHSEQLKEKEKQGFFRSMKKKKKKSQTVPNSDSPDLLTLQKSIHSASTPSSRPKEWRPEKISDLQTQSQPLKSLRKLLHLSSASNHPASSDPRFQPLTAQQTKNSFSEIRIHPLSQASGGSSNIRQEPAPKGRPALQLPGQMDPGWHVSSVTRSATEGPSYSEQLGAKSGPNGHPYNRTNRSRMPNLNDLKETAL

[6] = molecular target: Serine/threonine-protein kinase 26 (Homo sapiens) (UniProt Q9P289); assay: Inhibition of MST4 at 1 uM
[7] = molecular target: Ephrin type-A receptor 4 (Homo sapiens) (UniProt P54764); assay: Inhibition of EPHA4 at 1 uM; outline: as §1
[8] = molecular target: Serine/threonine-protein kinase 25 (Homo sapiens) (UniProt O00506); assay: Inhibition of YSK1 at 1 uM
[9] = molecular target: Receptor tyrosine-protein kinase erbB-4 (Homo sapiens) (UniProt Q15303); assay: Inhibition of ERBB4 at 1 uM; outline: as §1
Receptor tyrosine-protein kinase erbB-4 (Homo sapiens), sequence (Q15303 whole entry): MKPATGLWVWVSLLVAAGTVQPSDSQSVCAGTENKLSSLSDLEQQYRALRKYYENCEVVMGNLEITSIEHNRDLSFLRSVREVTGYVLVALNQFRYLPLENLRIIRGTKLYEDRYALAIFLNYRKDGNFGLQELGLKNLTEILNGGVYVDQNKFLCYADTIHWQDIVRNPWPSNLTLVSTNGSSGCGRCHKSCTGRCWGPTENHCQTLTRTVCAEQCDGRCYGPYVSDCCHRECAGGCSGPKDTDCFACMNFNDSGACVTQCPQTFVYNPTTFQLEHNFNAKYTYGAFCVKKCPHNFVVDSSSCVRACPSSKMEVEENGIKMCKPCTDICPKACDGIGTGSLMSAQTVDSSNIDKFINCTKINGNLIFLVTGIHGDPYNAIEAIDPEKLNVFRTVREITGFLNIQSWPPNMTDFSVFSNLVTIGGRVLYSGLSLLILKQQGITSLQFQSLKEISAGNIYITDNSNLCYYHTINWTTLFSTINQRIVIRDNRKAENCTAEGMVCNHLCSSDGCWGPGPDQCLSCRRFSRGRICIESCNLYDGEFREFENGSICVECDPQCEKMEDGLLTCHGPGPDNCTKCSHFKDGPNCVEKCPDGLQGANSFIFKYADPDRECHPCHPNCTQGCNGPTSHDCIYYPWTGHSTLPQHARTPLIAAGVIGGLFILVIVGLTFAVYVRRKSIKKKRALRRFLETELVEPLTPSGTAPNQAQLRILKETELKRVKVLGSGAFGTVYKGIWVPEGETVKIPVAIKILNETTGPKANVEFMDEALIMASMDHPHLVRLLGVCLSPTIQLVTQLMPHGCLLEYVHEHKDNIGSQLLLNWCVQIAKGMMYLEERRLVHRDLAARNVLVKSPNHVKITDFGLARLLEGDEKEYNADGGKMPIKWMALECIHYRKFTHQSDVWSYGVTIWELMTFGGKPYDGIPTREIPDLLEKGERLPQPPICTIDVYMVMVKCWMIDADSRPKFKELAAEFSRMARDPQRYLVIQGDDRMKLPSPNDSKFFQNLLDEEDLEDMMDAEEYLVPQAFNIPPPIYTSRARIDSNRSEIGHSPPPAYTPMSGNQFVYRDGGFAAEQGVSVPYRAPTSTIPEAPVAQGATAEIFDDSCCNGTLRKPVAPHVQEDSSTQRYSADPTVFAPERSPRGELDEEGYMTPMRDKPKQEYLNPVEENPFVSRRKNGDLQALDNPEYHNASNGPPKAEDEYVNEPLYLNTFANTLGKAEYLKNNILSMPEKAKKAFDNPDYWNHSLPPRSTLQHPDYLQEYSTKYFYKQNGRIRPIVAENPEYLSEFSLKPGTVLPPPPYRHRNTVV

Ephrin type-A receptor 4 (Homo sapiens), sequence (P54764 whole entry): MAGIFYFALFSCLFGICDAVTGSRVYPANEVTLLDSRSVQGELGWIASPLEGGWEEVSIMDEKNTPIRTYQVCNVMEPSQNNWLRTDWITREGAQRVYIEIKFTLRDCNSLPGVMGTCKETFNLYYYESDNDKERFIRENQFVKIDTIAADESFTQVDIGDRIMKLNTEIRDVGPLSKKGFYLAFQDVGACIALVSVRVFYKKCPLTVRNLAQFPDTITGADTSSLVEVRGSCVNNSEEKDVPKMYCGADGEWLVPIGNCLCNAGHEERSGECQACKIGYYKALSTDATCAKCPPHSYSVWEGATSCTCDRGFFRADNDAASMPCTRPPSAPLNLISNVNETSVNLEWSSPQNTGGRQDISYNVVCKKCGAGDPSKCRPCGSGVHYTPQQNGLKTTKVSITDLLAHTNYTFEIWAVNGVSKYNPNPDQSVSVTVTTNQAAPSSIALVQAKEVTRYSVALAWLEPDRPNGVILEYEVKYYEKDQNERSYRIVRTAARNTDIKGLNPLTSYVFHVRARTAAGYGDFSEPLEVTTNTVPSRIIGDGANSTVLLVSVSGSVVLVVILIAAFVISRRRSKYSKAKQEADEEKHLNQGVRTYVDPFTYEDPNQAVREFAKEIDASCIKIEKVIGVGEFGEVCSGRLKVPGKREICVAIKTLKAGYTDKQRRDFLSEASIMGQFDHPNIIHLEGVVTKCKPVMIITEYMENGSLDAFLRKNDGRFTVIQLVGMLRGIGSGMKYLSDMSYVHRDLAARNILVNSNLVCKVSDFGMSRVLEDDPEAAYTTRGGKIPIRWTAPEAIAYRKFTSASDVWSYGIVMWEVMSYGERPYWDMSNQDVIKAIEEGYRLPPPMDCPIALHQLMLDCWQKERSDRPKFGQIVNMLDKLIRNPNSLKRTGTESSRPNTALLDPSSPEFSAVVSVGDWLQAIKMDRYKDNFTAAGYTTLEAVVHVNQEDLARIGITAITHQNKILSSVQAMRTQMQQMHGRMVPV
Serine/threonine-protein kinase 26 (Homo sapiens), sequence (Q9P289 2-416 limits assumed): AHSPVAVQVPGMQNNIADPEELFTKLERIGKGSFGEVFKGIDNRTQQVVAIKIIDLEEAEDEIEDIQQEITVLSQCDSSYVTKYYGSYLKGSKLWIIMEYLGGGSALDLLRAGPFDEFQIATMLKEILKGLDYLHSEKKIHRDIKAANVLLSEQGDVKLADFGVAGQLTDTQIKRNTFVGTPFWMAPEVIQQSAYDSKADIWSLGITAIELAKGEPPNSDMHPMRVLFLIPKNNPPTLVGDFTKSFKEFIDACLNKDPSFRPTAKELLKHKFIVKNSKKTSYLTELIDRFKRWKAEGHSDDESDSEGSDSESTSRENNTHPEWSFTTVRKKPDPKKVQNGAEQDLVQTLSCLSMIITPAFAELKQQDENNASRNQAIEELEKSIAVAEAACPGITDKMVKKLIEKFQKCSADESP
Activin receptor type-2B (Homo sapiens), sequence (Q13705 whole entry): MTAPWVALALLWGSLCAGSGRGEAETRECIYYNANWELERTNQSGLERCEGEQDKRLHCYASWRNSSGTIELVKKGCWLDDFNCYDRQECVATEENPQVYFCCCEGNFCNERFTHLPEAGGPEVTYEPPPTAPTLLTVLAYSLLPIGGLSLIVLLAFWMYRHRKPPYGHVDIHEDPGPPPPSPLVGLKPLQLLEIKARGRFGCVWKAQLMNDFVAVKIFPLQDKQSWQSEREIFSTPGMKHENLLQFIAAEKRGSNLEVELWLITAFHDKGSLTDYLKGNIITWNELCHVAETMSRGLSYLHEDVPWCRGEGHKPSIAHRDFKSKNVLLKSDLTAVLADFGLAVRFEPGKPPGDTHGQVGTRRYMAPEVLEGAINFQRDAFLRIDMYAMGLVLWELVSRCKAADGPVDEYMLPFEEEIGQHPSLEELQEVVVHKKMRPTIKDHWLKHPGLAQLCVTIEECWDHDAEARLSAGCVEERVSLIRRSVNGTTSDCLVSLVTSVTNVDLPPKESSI
Casein kinase I isoform gamma-3 (Homo sapiens), sequence (Q9Y6M4 whole entry, looked up, canonical isoform): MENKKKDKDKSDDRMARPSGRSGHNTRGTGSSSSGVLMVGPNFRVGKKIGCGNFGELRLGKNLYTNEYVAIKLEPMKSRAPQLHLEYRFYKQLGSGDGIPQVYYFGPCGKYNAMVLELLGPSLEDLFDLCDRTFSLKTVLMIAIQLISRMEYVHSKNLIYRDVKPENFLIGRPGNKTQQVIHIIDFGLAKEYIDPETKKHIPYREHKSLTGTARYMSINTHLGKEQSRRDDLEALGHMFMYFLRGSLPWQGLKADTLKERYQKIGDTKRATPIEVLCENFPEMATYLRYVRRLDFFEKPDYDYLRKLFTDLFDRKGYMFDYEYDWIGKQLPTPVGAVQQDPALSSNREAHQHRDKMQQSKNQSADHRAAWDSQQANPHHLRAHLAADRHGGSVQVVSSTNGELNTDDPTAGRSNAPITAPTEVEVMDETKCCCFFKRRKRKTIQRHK
Serine/threonine-protein kinase pim-2 (Homo sapiens), sequence (Q9P1W9 whole entry, looked up): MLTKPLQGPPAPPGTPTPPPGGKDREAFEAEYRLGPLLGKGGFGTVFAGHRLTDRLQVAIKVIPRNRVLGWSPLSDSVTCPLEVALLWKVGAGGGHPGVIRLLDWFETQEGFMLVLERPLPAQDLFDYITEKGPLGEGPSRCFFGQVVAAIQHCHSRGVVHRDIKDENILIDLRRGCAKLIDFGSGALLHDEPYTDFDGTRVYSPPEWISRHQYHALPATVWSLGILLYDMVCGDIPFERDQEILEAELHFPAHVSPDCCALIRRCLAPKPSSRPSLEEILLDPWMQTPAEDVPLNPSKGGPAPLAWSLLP
Serine/threonine-protein kinase 25 (Homo sapiens), sequence (O00506 whole entry, looked up): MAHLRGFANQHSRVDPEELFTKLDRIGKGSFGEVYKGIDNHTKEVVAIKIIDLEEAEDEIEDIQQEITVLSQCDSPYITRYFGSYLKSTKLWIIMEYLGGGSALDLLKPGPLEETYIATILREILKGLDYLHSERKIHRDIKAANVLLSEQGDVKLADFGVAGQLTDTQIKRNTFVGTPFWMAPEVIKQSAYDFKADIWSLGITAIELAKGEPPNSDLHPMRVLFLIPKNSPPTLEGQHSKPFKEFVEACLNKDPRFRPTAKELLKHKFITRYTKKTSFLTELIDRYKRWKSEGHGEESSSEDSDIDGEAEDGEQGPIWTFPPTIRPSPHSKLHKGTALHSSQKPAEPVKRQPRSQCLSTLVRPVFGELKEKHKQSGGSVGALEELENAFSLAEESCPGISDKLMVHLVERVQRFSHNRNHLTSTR

inhibition [1] [%]	inhibition [2] [%]	inhibition [3] [%]	inhibition [4] [%]	inhibition [5] [%]	inhibition [6] [%]	inhibition [7] [%]	inhibition [8] [%]	inhibition [9] [%]	Structure (SMILES)
< 50	< 50	< 50	< 50	< 50	< 50	< 50	< 50	< 50	CN1CCN(c2ccc(-c3cnc4c(c3)N(Cc3cc(Cl)ccc3C(F)(F)F)CCN4)cn2)CC1
< 50	–	< 50	< 50	–	< 50	< 50	–	< 50	O=C(O)c1ccc(-c2cnc3c(c2)N(Cc2cc(Cl)ccc2C(F)(F)F)CCN3)cc1
< 50	–	< 50	< 50	–	< 50	< 50	–	< 50	O=C(c1ccc(-c2cnc3c(c2)N(Cc2cc(Cl)ccc2C(F)(F)F)CCN3)cc1)N1CCC(N2CCCC2)CC1
< 50	–	< 50	< 50	–	< 50	< 50	–	< 50	COC1CCN(C(=O)c2ccc(-c3cnc4c(c3)N(Cc3cc(Cl)ccc3C(F)(F)F)CCN4)cc2)CC1
< 50	< 50	< 50	< 50	< 50	< 50	< 50	< 50	< 50	FC(F)(F)c1ccc(Cl)cc1CN1CCNc2ncc(-c3ccnc(N4CCNCC4)c3)cc21
< 50	< 50	< 50	< 50	< 50	< 50	< 50	< 50	< 50	CC(=O)N1CCN(c2cc(-c3cnc4c(c3)N(Cc3cc(Cl)ccc3C(F)(F)F)CCN4)ccn2)CC1
< 50	< 50	< 50	< 50	< 50	< 50	< 50	< 50	< 50	CN1CCN(c2ccc(-c3cnc4c(c3)N(Cc3cc(F)ccc3F)CCN4)cn2)CC1
< 50	< 50	< 50	< 50	< 50	< 50	< 50	< 50	< 50	CN1CCN(c2ccc(-c3cnc4c(c3)N(Cc3c(F)ccc(F)c3Cl)CCN4)cn2)CC1
< 50	–	< 50	< 50	–	< 50	< 50	–	< 50	O=C(c1ccc(-c2cnc3c(c2)N(Cc2cc(Cl)ccc2C(F)(F)F)CCN3)cc1)N1CCCCC1
< 50	< 50	< 50	< 50	< 50	< 50	< 50	< 50	< 50	CN1CCN(c2ccc(-c3cnc4c(c3)N(Cc3cc(Cl)ccc3Cl)CCN4)cn2)CC1
